Consider 27 compounds from ChEMBL document CHEMBL1135065, “2-(anilinomethyl)imidazolines as alpha1A adrenergic receptor agonists: 2'-heteroaryl and 2'-oxime ether series” (Bioorg Med Chem Lett, 2002).

Assay [1] deals with T1, Alpha-1B adrenergic receptor (Homo sapiens, UniProt P35368).
T1 sequence (P35368 whole entry): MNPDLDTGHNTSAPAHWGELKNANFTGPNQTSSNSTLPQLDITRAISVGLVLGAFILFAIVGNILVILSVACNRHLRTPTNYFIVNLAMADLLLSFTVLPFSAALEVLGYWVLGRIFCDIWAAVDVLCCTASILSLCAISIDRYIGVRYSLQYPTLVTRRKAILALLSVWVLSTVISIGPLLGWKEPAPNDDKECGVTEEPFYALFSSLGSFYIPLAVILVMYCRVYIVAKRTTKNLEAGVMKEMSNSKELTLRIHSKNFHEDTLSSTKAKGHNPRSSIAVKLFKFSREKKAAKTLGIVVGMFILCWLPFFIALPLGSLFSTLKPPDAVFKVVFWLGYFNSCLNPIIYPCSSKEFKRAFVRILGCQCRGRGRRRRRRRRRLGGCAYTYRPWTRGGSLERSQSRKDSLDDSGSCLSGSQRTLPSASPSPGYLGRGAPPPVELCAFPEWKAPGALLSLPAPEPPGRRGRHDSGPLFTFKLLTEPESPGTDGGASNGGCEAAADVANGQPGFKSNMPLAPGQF
Description: In vitro activation of human Alpha-1B receptor expressed in rat-1 fibroblasts via calcium mobilization through the Gq coupled PLC pathway as functional assay. For orientation: A change in cytosolic calcium serves as a functional read-out for many receptors and channels.

For assay [2], the target named is T2, Alpha-1D adrenergic receptor (Homo sapiens, UniProt P25100).
T2 sequence (P25100 whole entry): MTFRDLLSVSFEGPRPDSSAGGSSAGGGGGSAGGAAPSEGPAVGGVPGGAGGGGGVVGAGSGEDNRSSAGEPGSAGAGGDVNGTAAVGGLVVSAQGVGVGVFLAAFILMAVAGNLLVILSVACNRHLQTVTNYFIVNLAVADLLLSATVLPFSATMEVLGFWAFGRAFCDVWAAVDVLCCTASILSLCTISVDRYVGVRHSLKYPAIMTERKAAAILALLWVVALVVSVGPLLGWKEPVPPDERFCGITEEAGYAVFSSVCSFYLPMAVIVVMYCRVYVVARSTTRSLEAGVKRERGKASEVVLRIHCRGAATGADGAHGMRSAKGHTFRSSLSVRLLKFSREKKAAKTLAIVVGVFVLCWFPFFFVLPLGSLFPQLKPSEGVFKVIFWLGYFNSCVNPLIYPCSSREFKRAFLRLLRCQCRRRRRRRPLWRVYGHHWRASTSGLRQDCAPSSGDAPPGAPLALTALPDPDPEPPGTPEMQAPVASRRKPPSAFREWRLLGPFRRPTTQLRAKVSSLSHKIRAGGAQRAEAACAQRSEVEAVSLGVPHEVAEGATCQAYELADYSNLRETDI
The assay can be described thus: In vitro activation of human alpha-1D receptor expressed in rat-1 fibroblasts via calcium using mobilization through the Gq coupled PLC pathway as functional assay. The essentials:
(§1)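 Calcium mobilization via Gq/PLC was read by FLIPR with Calcium Green fluorescent dye. Eleven-point concentration–response curves, top concentration typically 5 µM, expressed as percent of the 40 µM phenylephrine response. Values are pEC50 and % maximal response, mean of at least two experiments.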

Assay [3] addresses T3, Alpha-1A adrenergic receptor (Homo sapiens, UniProt P35348).
T3 sequence (P35348 whole entry): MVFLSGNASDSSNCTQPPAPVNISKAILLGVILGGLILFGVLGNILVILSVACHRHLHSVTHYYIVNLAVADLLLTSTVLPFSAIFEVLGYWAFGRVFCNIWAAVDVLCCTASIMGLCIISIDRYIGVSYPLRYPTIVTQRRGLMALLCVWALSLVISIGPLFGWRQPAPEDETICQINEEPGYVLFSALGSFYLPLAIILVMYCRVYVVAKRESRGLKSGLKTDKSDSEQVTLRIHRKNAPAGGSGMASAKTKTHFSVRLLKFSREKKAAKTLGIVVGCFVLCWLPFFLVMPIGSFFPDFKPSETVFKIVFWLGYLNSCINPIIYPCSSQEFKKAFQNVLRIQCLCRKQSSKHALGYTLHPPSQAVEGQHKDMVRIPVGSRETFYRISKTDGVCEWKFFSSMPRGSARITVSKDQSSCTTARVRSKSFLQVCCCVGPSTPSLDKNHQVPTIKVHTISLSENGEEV
Description: In vitro activation of human alpha-1A receptor expressed in rat-1 fibroblasts via calcium mobilization through the Gq coupled PLC pathway as functional assay. Put shortly:
as §1

Assay [4] concerns the target T4, Alpha-1A adrenergic receptor (Homo sapiens) (UniProt P35348).
T4 sequence (whole entry): T3 sequence (P35348 whole entry)
The assay can be described thus: In vitro human alpha-1A receptor activation determined via calcium mobilization through the Gq coupled PLC pathway in rat-1 fibroblasts as percent maximum of phenylephrine response. It is filed as functional. Put shortly: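 Human α1A (clone #137–12) or α1D (clone #16–7) adrenoceptor stably expressed in Rat-1 fibroblasts. Calcium mobilization via Gq/PLC was read by FLIPR with Calcium Green fluorescent dye. Eleven-point concentration–response curves, top concentration typically 5 µM, expressed as percent of the 40 µM phenylephrine response. Values are pEC50 and % maximal response, mean of at least two experiments.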

For assay [5], the target named is T1, Alpha-1B adrenergic receptor. Description: In vitro binding affinity against human Alpha-1B adrenergic receptor expressed in rat-1 fibroblasts. The essentials: (§2)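 Radioligand binding on membranes from Rat-1 fibroblasts expressing human α1A, α1B or α1D adrenoceptor. Affinity reported as pIC50, mean of at least two experiments.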
For assay [6], the target named is T3, Alpha-1A adrenergic receptor. Description: In vitro binding affinity against human Alpha-1A adrenergic receptor expressed in rat-1 fibroblasts cells. It is filed as cell-based, Fibroblast. Put shortly: as §2
The target in assay [7] is T2, Alpha-1D adrenergic receptor. Description: In vitro binding affinity against human Alpha-1D adrenergic receptor expressed in rat-1 fibroblasts. The essentials:
as §2

SMILES strings stand for the structures.

Turning to `Nc1nccc(-c2ccccc2NCC2=NCCN2)n1`, the values for the concentration for a half-maximal effect (EC50) in assay [1], in assay [2] and in assay [3] were over 5010 nM, 28.8 nM and 42.7 nM, respectively.
In the same order, the values of `Cc1cc(-c2ccccc2NCC2=NCCN2)on1` are 95.5 nM, over 100000 nM and 38.9 nM.
On the same counts, the results for `c1csc(-c2ccccc2NCC2=NCCN2)c1` are 5.75 nM, 18.2 nM and 2.24 nM.
Take `CC/C(=N\OC)c1ccccc1NCC1=NCCN1`: the values for the EC50 in assay [1], in assay [2] and in assay [3] were over 100000 nM, over 100000 nM and 3.31 nM, respectively. For the same compound, in assay [4], the Max was found to be 112%.
As to `c1ccc(-c2cnoc2)c(NCC2=NCCN2)c1`, the figures for the EC50 in assay [1], in assay [2] and in assay [3] were over 100000 nM, over 100000 nM and 45.7 nM, respectively.
On to `c1coc(-c2ccccc2NCC2=NCCN2)c1`, for which the EC50 in assay [1] was 6.31 nM; in assay [2] it was 16.2 nM; in assay [3] it was 0.468 nM.
For `CO/N=C(\C)c1ccccc1NCC1=NCCN1`, the figures for the EC50 in assay [1], in assay [2] and in assay [3] were over 5010 nM, over 5010 nM and 20.9 nM, respectively. In assay [4], the Max is 92%.
`c1ccc(-c2ccno2)c(NCC2=NCCN2)c1`: the EC50 in assay [1] was 3.72 nM; in assay [2] it was 2.88 nM; in assay [3] it was 0.794 nM. For the same compound, the concentration for half-maximal inhibition (IC50) in assay [5] was 132 nM; in assay [6] it was 35.5 nM; in assay [7] it was 38 nM.
For the compound `CC/C(=N/OC)c1ccccc1NCC1=NCCN1`, the EC50 in assay [1] is over 5010 nM; in assay [2], over 5010 nM; in assay [3] it was 87.1 nM. Also, the Max in assay [4] came out at 141%.
Take `Cc1ccc(-c2ccccc2NCC2=NCCN2)o1`: the EC50 was 46.8 nM in assay [1], over 2000 nM in assay [2] and 2.69 nM in assay [3].
As for `FC(F)(F)c1cccnc1-c1ccccc1NCC1=NCCN1`, the values for the concentration for a half-maximal effect (EC50) in assay [1], in assay [2] and in assay [3] were over 100000 nM, over 100000 nM and 676 nM, respectively.
Take `CCO/N=C(\C)c1ccccc1NCC1=NCCN1`: the EC50 was over 5010 nM in assay [1], over 5010 nM in assay [2] and 52.5 nM in assay [3]. In assay [4], the Max was 102%.
For the compound `Cc1nc(-c2ccccc2NCC2=NCCN2)co1`, the 50% effective concentration (EC50) in assay [1] was over 5010 nM; in assay [2] it was over 5010 nM; in assay [3] it was 324 nM.
Turning to `CO/N=C/c1ccccc1NCC1=NCCN1`, the EC50 is over 5010 nM in assay [1], over 5010 nM in assay [2] and 51.3 nM in assay [3]. Moreover, the Max in assay [4] was determined as 94%. The values for the IC50 in assay [5], in assay [6] and in assay [7] were 162 nM, 282 nM and 42.7 nM, respectively.
Turning to `Cc1cccnc1-c1ccccc1NCC1=NCCN1`, the EC50 in assay [1] was over 100000 nM; in assay [2] it was over 100000 nM; in assay [3], 24.5 nM.
In the case of `Cc1ncoc1-c1ccccc1NCC1=NCCN1`, the EC50 is over 100000 nM in assay [1], over 100000 nM in assay [2] and 15.1 nM in assay [3]. Besides, the concentration for half-maximal inhibition (IC50) was 324 nM in assay [5], 191 nM in assay [6] and 347 nM in assay [7].
On to `c1ccc(-c2ncco2)c(NCC2=NCCN2)c1`, for which the EC50 is 1.62 nM in assay [1], 5.01 nM in assay [2] and 0.661 nM in assay [3]. The values for the IC50 in assay [5], in assay [6] and in assay [7] were 447 nM, 45.7 nM and 40.7 nM, respectively.
On to `Cc1nc(-c2ccccc2NCC2=NCCN2)cs1`, for which the figures for the concentration giving a half-maximal response (EC50) in assay [1], in assay [2] and in assay [3] were 69.2 nM, over 5010 nM and 4.47 nM, respectively.
As for `c1ccc(-c2ccccc2NCC2=NCCN2)nc1`, the half-maximal effective concentration (EC50) in assay [1] is 30.2 nM; in assay [2] it was 41.7 nM; in assay [3], 6.76 nM. Further, the half-inhibitory concentration (IC50) in assay [5] is 589 nM; in assay [6], 81.3 nM; in assay [7], 117 nM.
`c1ccc(-c2cnccn2)c(NCC2=NCCN2)c1`: the results for the EC50 in assay [1], in assay [2] and in assay [3] were 339 nM, 182 nM and 4.57 nM, respectively.
As to `c1cnc(-c2ccccc2NCC2=NCCN2)nc1`, the 50% effective concentration (EC50) is 77.6 nM in assay [1], 81.3 nM in assay [2] and 10 nM in assay [3]. In addition, the values for the IC50 in assay [5], in assay [6] and in assay [7] were 2190 nM, 191 nM and 417 nM, respectively.
As for `Cc1nc(-c2ccccc2NCC2=NCCN2)no1`, the values for the EC50 in assay [1], in assay [2] and in assay [3] were 676 nM, over 5010 nM and 724 nM, respectively.
On the same counts, the results for `Cc1ncc(-c2ccccc2NCC2=NCCN2)o1` are over 5010 nM, over 5010 nM and 110 nM.
In the same order, the values of `Cc1ccc(-c2ccccc2NCC2=NCCN2)s1` are over 100000 nM, over 100000 nM and 36.3 nM.
On the same counts, the results for `Cc1noc(-c2ccccc2NCC2=NCCN2)n1` are over 5010 nM, over 5010 nM and 661 nM.
In the case of `Cc1ccsc1-c1ccccc1NCC1=NCCN1`, the concentration for a half-maximal effect (EC50) is 112 nM in assay [1], 49 nM in assay [2] and 0.851 nM in assay [3].
Take `c1ccc(-c2cnco2)c(NCC2=NCCN2)c1`: the EC50 in assay [1] was over 5010 nM; in assay [2] it was over 5010 nM; in assay [3], 17.4 nM. In addition, the IC50 in assay [5] is 229 nM; in assay [6], 457 nM; in assay [7], 295 nM.

The EC50 is the concentration needed to bring the measured effect to its halfway point. As a reminder, the IC50 is the concentration at which inhibition is half-maximal. A high value points to a need for much substance.
